Assay results: ChEMBL document CHEMBL4680087, “Chemical Inhibition of Human Thymidylate Kinase and Structural Insights into the Phosphate Binding Loop and Ligand-Induced Degradation” (J Med Chem, 2016)
One block for each compound: values may come before it. The source made the active and inactive calls. No cut-off for these calls is given here.

Experiments:
[1] = molecular target: T1, Thymidylate kinase (Homo sapiens) (UniProt P23919); test: Binding affinity to GST-tagged human TMPK expressed in Escherichia coli BL21 assessed as formation of disulfide bonds with Cys residues incubated for 30 mins at 25 degC in presence of trypsin by LC-MS/MS analysis
T1 sequence (whole entry): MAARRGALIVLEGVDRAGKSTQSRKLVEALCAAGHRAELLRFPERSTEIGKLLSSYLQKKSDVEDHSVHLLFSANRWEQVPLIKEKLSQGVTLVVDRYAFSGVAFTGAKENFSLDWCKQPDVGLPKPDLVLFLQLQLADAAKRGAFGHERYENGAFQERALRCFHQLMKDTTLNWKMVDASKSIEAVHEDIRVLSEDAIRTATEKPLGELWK
Summary of the method: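 hTMPK incubated with compound (20 μL of 10 mM DMSO stock in 1 mL PBS pH 7.4), 25 °C, 30 min. DTNB served as positive control and DMSO as negative control. Excess compound removed by dialysis against water. Digested with trypsin (1:50 w/w), 37 °C, 12 h, without denaturation or DTT reduction. Peptides analysed by nanoLC-ESI-MS/MS.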

[2] = molecular target: T1, Thymidylate kinase (Homo sapiens); test: Inhibition of GST-tagged human TMPK expressed in Escherichia coli BL21 at 2 uM incubated for 10 mins by luciferase-coupled TMPK assay
[3] = Cytotoxicity in mouse 32D cells after 3 days by WST-1 assay; format: cell-based; conditions: 72 h, time 3 day
Thymidylate kinase = molecular target: T2, Thymidylate kinase (Homo sapiens, UniProt P23919); test: Inhibition of GST-tagged human TMPK expressed in Escherichia coli BL21 incubated for 10 mins by luciferase-coupled TMPK assay
T2 sequence (P23919 whole entry): T1 sequence (whole entry)
Summary of the method: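 Purified hTMPK (10 μL of 0.1 μg/μL) and compound (10 μL of 10 μM, diluted from 10 mM DMSO stock) added to 100 mM Tris-HCl pH 7.5, 100 mM KCl, 10 mM MgCl2, 5 μM ATP, 100 μM dTMP. Reaction run 10 min at 25 °C. Remaining ATP read by CellTiter-Glo luminescence. IC50 from triplicate independent experiments.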

[4] = molecular target: T1, Thymidylate kinase (Homo sapiens); test: Inhibition of GST-tagged human TMPK expressed in Escherichia coli BL21 incubated for 20 mins by NADH-coupled colorimetric assay
Summary of the method: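 Purified hTMPK at 25 °C in 100 mM Tris-HCl pH 7.5, 100 mM KCl, 10 mM MgCl2, 500 μM ATP, 250 μM TMP/CMP. Coupling mix: 500 μM phosphoenolpyruvate, 250 μM NADH, pyruvate kinase (4 units) and lactate dehydrogenase (5 units). NADH change read at 340 nm after 20 min.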

[5] = Inhibition of tyrosine kinase activity in protein samples from human MDA-MB-231 cells using TK substrate incubated for 30 mins; format: cell-based; conditions: MDA-MB-231, 0.5 h
Summary of the method: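 Tyrosine kinase immunoprecipitated from MB-231 cell protein extracts and suspended in kinase solution with 10 mM 2-mercaptoethanol. Diluted enzyme mixed with compound (from 5 mM aqueous dilution) and ATP on substrate-coated wells, 37 °C, 30 min. Phosphotyrosine detected with anti-phosphotyrosine (PY20)-HRP and HRP substrate, stopped with H2SO4, absorbance read at 450 nm.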

[6] = Cytotoxicity in IL-3-dependent mouse 32D cells expressing Bcr-Abl after 3 days by WST-1 assay; format: functional, cell-based; conditions: 72 h
[7] = molecular target: T1, Thymidylate kinase (Homo sapiens); test: Binding affinity to GST-tagged human TMPK expressed in Escherichia coli BL21 assessed as binding constant for compound to protein 1:1 stoichiometry by ITC analysis
Summary of the method: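 ITC in PBS pH 7.4 with 50% glycerol at 298 K, stirring at 1000 rpm. Compound (1.228 mM) injected into hTMPK (0.0817 mM): a first 0.5 μL injection, then 2 μL injections at 4-min spacing. Fitted for stoichiometry, association constant, ΔH and ΔS.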

[8] = molecular target: T1, Thymidylate kinase (Homo sapiens); test: Inhibition of GST-tagged human TMPK expressed in Escherichia coli BL21 incubated for 10 mins in presence of [gamma-32P]ATP by 32P-phosphate transfer assay
Summary of the method: (§1)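 hTMPK (0.2 μg) or Candida Cdc8 (0.02 μg; GST fusion from E. coli BL21, purified similarly). Compound preincubated 10 min, then enzyme added to 0.05 μM [γ-32P]ATP, 50 μM ATP and 50 μM dTMP in 100 mM Tris-HCl, 100 mM KCl, 10 mM MgCl2. Stopped by heating. Products separated by PEI-cellulose TLC (2 M acetic acid/0.5 M LiCl), and 32P-dTDP spots counted by scintillation.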

Candida = test: Inhibition of Candida Cdc8 incubated for 10 mins in presence of [gamma-32P]ATP by 32P-phosphate transfer assay; summary of the method: as §1
[9] = molecular target: T1, Thymidylate kinase (Homo sapiens); test: Binding affinity to GST-tagged human TMPK expressed in Escherichia coli BL21 pre-incubated for 30 mins at 25 degC followed by UV irradiation by HRP based Western blot analysis
Summary of the method: (§2)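 Photoprobe (6.8 μL of 3 mM DMSO stock) and purified hTMPK incubated in 1 mL PBS pH 7.4 with protease inhibitor cocktail, 25 °C, 30 min. Irradiation where applied: 254-nm UV, three 1-min exposures. Samples boiled in SDS sample buffer and run on 12% SDS-PAGE. Transferred to PVDF, probed with streptavidin-HRP, detected by chemiluminescence.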

[10] = molecular target: T1, Thymidylate kinase (Homo sapiens); test: Binding affinity to ATP binding site of GST-tagged human TMPK expressed in […] assessed as mass shift of labeled peptides in presence of chymotrypsin by LC-MS/MS analysis
Summary of the method: (§3)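 Purified hTMPK (from GST fusion in E. coli […], thrombin-cleaved) preincubated with biotin-arylazide photoprobe in PBS pH 7.4, 25 °C, 30 min, then irradiated with 254-nm UV light three times for 1 min each. Protein denatured in 6.5 M urea, reduced with DTT and alkylated with iodoacetamide. Digested with trypsin (1:50 w/w) or chymotrypsin (1:100 w/w), 37 °C, 16 h. Peptides analysed by nanoLC-ESI-MS/MS, with or without monomeric avidin enrichment.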

[11] = molecular target: T1, Thymidylate kinase (Homo sapiens); test: Binding affinity to GST-tagged human TMPK expressed in Escherichia coli BL21 pre-incubated for 30 mins at 25 degC followed by absence of irradiation by HRP based Western blot analysis; summary of the method: as §2
[12] = molecular target: T1, Thymidylate kinase (Homo sapiens); test: Binding affinity to ATP binding site of GST-tagged human TMPK expressed in Escherichia coli […] assessed as mass shift of labeled peptides in presence of trypsin by LC-MS/MS analysis; summary of the method: as §3

SMILES: CC(C)(C)OC(=O)N1CCN(C(=O)COc2nsc3ncccc23)CC1
inhibition [2]: inactive

SMILES: CC(C)(C)OC(=O)N1CCN(C(=O)Cn2sc3ncccc3c2=O)CC1
Activity [3]: Non-Toxic
IC50 (Thymidylate kinase): 470 nM
inhibition [4]: Active
inhibition [2]: 91.3%
IC50 [5]: > 100000 nM
EC50 [6]: 1400 nM

SMILES: CCOC(=O)N1CCN(C(=O)COc2nsc3cc(C)cc(C)c23)CC1
inhibition [2]: inactive

SMILES: Cc1cc(C)c2c(=O)n(CC(=O)N3CCN(C(=O)OC(C)(C)C)CC3)sc2n1
inhibition [2]: 76.3%

SMILES: Cc1cc(C)c2c(=O)n(CC(=O)N3CCNCC3)sc2n1
inhibition [2]: 73.4%
K [7]: 127000 M⁻¹

SMILES: CCOC(=O)N1CCN(C(=O)Cn2sc3nc(C)cc(C)c3c2=O)CC1
Activity [3]: Non-Toxic
IC50 (Thymidylate kinase): 1650 nM
inhibition [4]: Active
inhibition [8]: Active
Activity [1]: inactive
inhibition [2]: 70%
IC50 [5]: > 100000 nM
EC50 [6]: 880 nM
inhibition (Candida): inactive

SMILES: [N-]=[N+]=Nc1ccc2c(=O)n(CC(=O)N3CCN(CCOCCOCCOC(=O)CCCC[C@@H]4SC[C@@H]5NC(=O)N[C@@H]54)CC3)sc2c1
Activity [9]: Active
inhibition [2]: 86.9%
Activity [10]: 422 Da
IC50 [5]: > 100000 nM
Activity [11]: inactive
Activity [12]: 648 Da

Further lines, with some results ahead:

Activity [1]: Active
SMILES: O=C(O)c1cc(SSc2ccc([N+](=O)[O-])c(C(=O)O)c2)ccc1[N+](=O)[O-]

inhibition [2]: inactive
SMILES: CC(C)(C)OC(=O)N1CCN(C(=O)COc2nsc3ccccc23)CC1

inhibition [2]: 70%
SMILES: CCOC(=O)N1CCN(C(=O)Cn2sc3ccccc3c2=O)CC1

IC50 (Thymidylate kinase): 350 nM
inhibition [4]: Active
inhibition [2]: 91.3%
IC50 [5]: > 100000 nM
SMILES: CC(C)(C)OC(=O)N1CCN(C(=O)Cn2sc3ccccc3c2=O)CC1
Activity [3]: Non-Toxic
EC50 [6]: 650 nM

inhibition [2]: 7%
SMILES: CCOC(=O)N1CCN(C(=O)CCCn2sc3ccccc3c2=O)CC1

inhibition [2]: < 2%
SMILES: O=c1c2ccccc2sn1-c1ccc(F)c(Cl)c1

Activity [1]: Active
SMILES: O=c1c2ccccc2sn1-c1ccccc1
